This is an account of results in ChEMBL document CHEMBL4431370, “Novel tricyclic poly (ADP-ribose) polymerase-1/2 inhibitors with potent anticancer chemopotentiating activity: Design, synthesis and biological evaluation” (Bioorg Med Chem, 2016).

SMILES strings stand for the structures. pEC50, pIC50: −log10 of the molar value.

The target of assay [1] is T1, Poly [ADP-ribose] polymerase 1 (Homo sapiens, UniProt P09874). Description: Inhibition of PARP-1 (unknown origin) at 100 nM after 1 hr in presence of NAD+/biotinylated NAD+/slDNA by ELISA. The method in brief:
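Histone-coated wells (20 μg/mL in PBS pH 7.4, 4 °C overnight). Reaction buffer 50 mM Tris, 2 mM MgCl2, pH 8.0, with 100 μM NAD+, 25 μM biotinylated NAD+ and 200 nM slDNA. Started with PARP-1 (50 ng/well), 1 h at 30 °C. Detection by streptavidin-HRP for 30 min at 30 °C, then H2O2/luminol in citrate buffer pH 5.4, luminescence read. Inhibition % = (control−treated)/control ×100.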

For assay [2], the target named is T1, Poly [ADP-ribose] polymerase 1. In words: Inhibition of PARP-1 (unknown origin) after 1 hr in presence of NAD+/biotinylated NAD+/slDNA by ELISA.
Assay [3] concerns the target Poly [ADP-ribose] polymerase 2 (Homo sapiens, UniProt Q9UGN5). In words: Inhibition of PARP-2 (unknown origin) after 1 hr in presence of NAD+/biotinylated NAD+/slDNA by ELISA.
Assay [4] relates to SW-620. Description: Growth inhibition of human SW620 cells at 100 uM after 72 hrs by SRB assay. Type of assay: functional. Conditions: for inhibition of growth at 100 µM: Homo sapiens, SW-620, 72 h, read-out: GI. The essentials: (§1)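 SRB read-out on adherent cells seeded in 96-well plates. Single-agent exposure at 100 μM for 72 h. Cells fixed in trichloroacetic acid for 1 h at 4 °C, stained with 0.4% (w/v) SRB for 20 min at room temperature, washed with 1% acetic acid. Bound dye solubilized in 10 mM Tris, absorbance read at 540 nm. Percent proliferation inhibition reported; means of two independent experiments.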

Assay [5] concerns SW-620. Description: Growth inhibition of human SW620 cells after 72 hrs by SRB assay. The class given is functional, cell-based.
Assay [6] concerns MDA-MB-468. Description: Growth inhibition of human MDA-MB-468 cells at 100 uM after 72 hrs by SRB assay. The class given is functional. To be noted: for inhibition of growth at 100 µM: Homo sapiens, MDA-MB-468, 72 h, read-out: GI. The essentials:
as §1

Assay [7] deals with MDA-MB-468. In words: Growth inhibition of human MDA-MB-468 cells after 72 hrs by SRB assay. Type of assay: functional, cell-based.
Assay [8] deals with T1, Poly [ADP-ribose] polymerase 1. Conditions: MDA-MB-468.
For assay [9] the target is unchanged.
Assay [10] shares this target. To be noted: A549.

Chain of Poly [ADP-ribose] polymerase 2 (Q9UGN5 whole entry): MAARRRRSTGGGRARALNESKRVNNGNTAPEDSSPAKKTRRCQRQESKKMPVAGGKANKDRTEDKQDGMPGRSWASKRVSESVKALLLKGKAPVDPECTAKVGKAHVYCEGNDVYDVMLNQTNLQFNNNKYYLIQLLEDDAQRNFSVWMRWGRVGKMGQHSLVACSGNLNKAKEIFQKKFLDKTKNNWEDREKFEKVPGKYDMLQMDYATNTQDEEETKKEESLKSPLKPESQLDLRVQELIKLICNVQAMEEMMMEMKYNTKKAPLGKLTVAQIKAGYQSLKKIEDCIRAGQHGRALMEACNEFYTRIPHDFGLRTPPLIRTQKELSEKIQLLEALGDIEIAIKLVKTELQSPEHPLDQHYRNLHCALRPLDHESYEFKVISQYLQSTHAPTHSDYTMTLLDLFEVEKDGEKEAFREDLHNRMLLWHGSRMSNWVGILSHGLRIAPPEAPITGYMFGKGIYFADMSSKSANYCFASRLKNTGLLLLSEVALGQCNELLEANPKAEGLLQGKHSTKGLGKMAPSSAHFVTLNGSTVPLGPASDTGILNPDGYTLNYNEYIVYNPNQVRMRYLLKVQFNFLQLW
T1 sequence (P09874 whole entry): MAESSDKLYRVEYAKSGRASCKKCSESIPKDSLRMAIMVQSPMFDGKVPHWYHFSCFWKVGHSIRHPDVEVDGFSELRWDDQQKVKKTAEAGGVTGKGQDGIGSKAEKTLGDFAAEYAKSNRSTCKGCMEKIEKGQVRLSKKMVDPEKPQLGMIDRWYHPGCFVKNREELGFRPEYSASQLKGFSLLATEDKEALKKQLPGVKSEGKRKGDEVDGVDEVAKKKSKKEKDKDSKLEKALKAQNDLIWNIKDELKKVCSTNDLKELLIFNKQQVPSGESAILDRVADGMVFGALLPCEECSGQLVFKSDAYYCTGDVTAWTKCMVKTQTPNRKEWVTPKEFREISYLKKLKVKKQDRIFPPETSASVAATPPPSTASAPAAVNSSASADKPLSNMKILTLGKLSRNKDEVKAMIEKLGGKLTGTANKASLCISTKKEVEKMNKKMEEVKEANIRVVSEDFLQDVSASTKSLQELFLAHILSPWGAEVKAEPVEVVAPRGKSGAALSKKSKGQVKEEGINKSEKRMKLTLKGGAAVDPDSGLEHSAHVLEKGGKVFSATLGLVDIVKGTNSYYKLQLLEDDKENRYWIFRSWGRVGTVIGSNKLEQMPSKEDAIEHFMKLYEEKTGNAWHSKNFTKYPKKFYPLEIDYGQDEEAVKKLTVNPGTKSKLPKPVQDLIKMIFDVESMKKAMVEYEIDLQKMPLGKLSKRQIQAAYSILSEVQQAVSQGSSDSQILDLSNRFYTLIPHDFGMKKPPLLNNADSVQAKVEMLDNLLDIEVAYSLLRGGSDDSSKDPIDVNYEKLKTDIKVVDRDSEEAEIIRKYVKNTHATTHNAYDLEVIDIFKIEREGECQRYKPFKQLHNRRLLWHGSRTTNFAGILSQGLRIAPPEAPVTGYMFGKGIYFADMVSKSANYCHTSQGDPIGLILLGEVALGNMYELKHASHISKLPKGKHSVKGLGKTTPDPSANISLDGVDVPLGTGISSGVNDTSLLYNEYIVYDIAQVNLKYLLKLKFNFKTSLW

As to `O=C1NCCn2c(C3CCN(C(=O)c4ccccc4)CC3)nc3cncc1c32`, the inhibition in [1] was under 10%.

For the compound `CN(C)Cc1ccc(-c2nc3cncc4c3n2CCNC4=O)cc1`, the pIC50 in assay [2] was 7.55.

As to `CCNCc1ccc(-c2nc3cncc4c3n2CCNC4=O)cc1`, the pIC50 in assay [2] was 7.96; in [3], 8.00. The values for the inhibition of growth at 100 µM in the assay with SW-620 [4] and in the assay on MDA-MB-468 [6] were 94% and 82%, respectively. The pEC50 in the assay with SW-620 [5] (Homo sapiens, SW-620, 72 h) is 4.63; in the assay on MDA-MB-468 [7] (Homo sapiens, MDA-MB-468, 72 h), 5.34.

For the compound `O=C1NCCn2c(C3CCNCC3)nc3cncc1c32`, the pIC50 in assay [2] was 7.27. Also, the inhibition of growth at 100 µM in the assay with SW-620 [4] is 25%; in the assay on MDA-MB-468 [6], 32%.

`C[C@]1(c2nc3c(C(N)=O)cccc3[nH]2)CCCN1` [VELIPARIB]: the “growth inhibition (GI)” value came to 95% in the assay with SW-620 [4] and 69% in the assay with MDA-MB-468 [6]. Also, the pEC50 in the assay on SW-620 [5] (sw-620) is 4.57; with MDA-MB-468 [7] (mda-mb-468), 4.37. Also, the PF50 is 1.2 in [8], 3.1 in assay [9] and 1.5 in [10].

In the case of `O=C1NCCn2c(C3CCN(C(=O)c4ccc(Cl)cc4)CC3)nc3cncc1c32`, the inhibition in assay [1] was under 10%.

In the case of `O=C1NCCn2c(-c3ccccc3)nc3cncc1c32`, the pIC50 in assay [2] was 6.96.

Turning to `CNCc1ccc(-c2nc3cncc4c3n2CCNC4=O)cc1`, the pIC50 in [2] is 7.89; in assay [3], 8.14. Moreover, the inhibition of growth at 100 µM was determined as 80% with SW-620 [4] and 71% with MDA-MB-468 [6]. The pEC50 in the assay on SW-620 [5] (Homo sapiens, SW-620, 72 h) was 4.05; in the assay with MDA-MB-468 [7] (Homo sapiens, MDA-MB-468, 72 h), 4.09.

In the case of `O=C1NCCn2c(C3CCN(C(=O)c4cccc(Cl)c4)CC3)nc3cncc1c32`, the inhibition in assay [1] is under 10%.

Regarding `O=C1NCCn2c(C3CCN(C(=O)c4ccccc4Cl)CC3)nc3cncc1c32`, the inhibition in assay [1] was under 10%.

Take `CC(=O)N1CCC(c2nc3cncc4c3n2CCNC4=O)CC1`: the inhibition in [1] is under 10%.

Consider `O=C1NCCn2c(-c3ccc(CN4CCCC4)cc3)nc3cncc1c32`, for which the negative-log IC50 (pIC50) in [2] is 7.70.

For `O=C1NCCn2c(-c3ccc(CN4CCCCC4)cc3)nc3cncc1c32`, in assay [2], the pIC50 is 7.54.

Consider `O=C1NCCn2c(C3CCN(C(=O)C4CC4)CC3)nc3cncc1c32`, for which, in assay [1], the inhibition was under 10%.

`CN1CCN(c2ccc(-c3nc4cncc5c4n3CCNC5=O)cc2)CC1`: in assay [2], the pIC50 was 6.86.

On to `CC(C)(C)NCc1ccc(-c2nc3cncc4c3n2CCNC4=O)cc1`, for which the pIC50 in assay [2] was 7.12.

With `CC(C)CN1CCC(c2nc3cncc4c3n2CCNC4=O)CC1`, the figures for the pIC50 in assay [2] and in assay [3] were 7.55 and 8.11, respectively. Moreover, the figures for the inhibition of growth at 100 µM with SW-620 [4] and in the assay on MDA-MB-468 [6] were 77% and 53%, respectively. In addition, the pEC50 is 4.28 with SW-620 [5] (Homo sapiens, SW-620, 72 h) and 4.72 in the assay on MDA-MB-468 [7] (Homo sapiens, MDA-MB-468, 72 h).

As for `O=C1NCCn2c(-c3ccc(N4CCNCC4)cc3)nc3cncc1c32`, the pIC50 in assay [2] was 7.70; in assay [3], 8.26. The inhibition of growth at 100 µM with SW-620 [4] amounted to 15%; in the assay on MDA-MB-468 [6] it was 57%. The same compound had a pEC50 in the assay with MDA-MB-468 [7] (Homo sapiens, MDA-MB-468, 72 h) of 4.03.

On to `CC(C)NCc1ccc(-c2nc3cncc4c3n2CCNC4=O)cc1`, for which the pIC50 in [2] was 7.24.

Regarding `CCCCN1CCC(c2nc3cncc4c3n2CCNC4=O)CC1`, in assay [2], the pIC50 was 7.68. The inhibition of growth at 100 µM amounted to 67% in the assay with SW-620 [4] and 47% with MDA-MB-468 [6]. For the same compound, the pEC50 with SW-620 [5] (Homo sapiens, SW-620, 72 h) is 4.02.

For `O=C1NCCn2c(C3CCN(Cc4ccccc4)CC3)nc3cncc1c32`, the pIC50 in assay [2] was 6.99.

For the compound `CCCN1CCC(c2nc3cncc4c3n2CCNC4=O)CC1`, in assay [2], the pIC50 was 7.72. In addition, the inhibition of growth at 100 µM with SW-620 [4] worked out at 41%; with MDA-MB-468 [6], 30%.

Regarding `CC(C)N1CCC(c2nc3cncc4c3n2CCNC4=O)CC1`, the pIC50 in assay [2] is 7.04.
